Experimental data: ChEMBL document CHEMBL4732100, “Water-soluble inhibitors of ABCG2 (BCRP) - A fragment-based and computational approach” (Eur J Med Chem, 2021)
≈ marks a conversion by molar mass, not a printed value.

Target: T1, ABCG2 (Homo sapiens, UniProt Q9UNQ0)
T1 sequence (Q9UNQ0 whole entry): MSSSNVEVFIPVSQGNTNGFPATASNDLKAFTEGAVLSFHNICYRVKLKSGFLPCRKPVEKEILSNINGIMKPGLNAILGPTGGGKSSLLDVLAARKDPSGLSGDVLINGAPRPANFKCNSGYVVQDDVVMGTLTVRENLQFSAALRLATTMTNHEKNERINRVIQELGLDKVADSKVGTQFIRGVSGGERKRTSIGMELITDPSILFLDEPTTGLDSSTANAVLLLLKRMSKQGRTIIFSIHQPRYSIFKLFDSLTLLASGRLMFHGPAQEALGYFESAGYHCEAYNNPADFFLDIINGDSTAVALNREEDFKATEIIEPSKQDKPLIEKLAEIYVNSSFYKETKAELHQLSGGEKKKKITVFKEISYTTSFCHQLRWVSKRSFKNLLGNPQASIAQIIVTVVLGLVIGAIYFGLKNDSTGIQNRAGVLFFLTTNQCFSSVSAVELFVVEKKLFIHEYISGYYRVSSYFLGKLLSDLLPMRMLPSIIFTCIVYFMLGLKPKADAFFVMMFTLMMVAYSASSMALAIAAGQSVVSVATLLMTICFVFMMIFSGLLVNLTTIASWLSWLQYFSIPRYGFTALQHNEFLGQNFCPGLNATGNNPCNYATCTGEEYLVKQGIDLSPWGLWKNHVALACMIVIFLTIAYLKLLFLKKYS
Test: Inhibition of human ABCG2 in human MCF7/Topo cells assessed as accumulation of substrate Hoechst […] stain at 10 uM measured after 2 hrs by fluorometric microplate reader assay relative to FTC
Format: cell-based
Conditions: read-out: Imax; call rule not given here

`Cc1ccc(-c2cn(CCN3CCOCC3)nn2)c(NC(=O)c2cc(=O)c3ccccc3o2)c1` and `CCC(=O)c1ccc(-c2cn(CCO)nn2)cc1NC(=O)c1cc(=O)c2ccccc2o1` cannot be ordered by Emax at 2 h, 10 µM: 108% for the first, over 71% for the second.

First: CCC(=O)c1ccc(-c2cn(-c3ccc(CCN4CCc5cc(OC)c(OC)cc5C4)cc3)nn2)cc1NC(=O)c1cccc(OC)n1
Second: CCC(=O)c1ccc(-c2cn(-c3ccc(CCN4CCc5cc(OC)c(OC)cc5C4)cc3)nn2)cc1NC(=O)c1cccc(Cl)n1
The Emax at 2 h, 10 µM of the first is lower: 92% for the first, 95% for the second.

First: CCC(=O)c1ccc(-c2cn(-c3ccc(CCN4CCc5cc(OC)c(OC)cc5C4)cc3)nn2)cc1NC(=O)c1ccc2c(n1)CCCC2
Second: CCC(=O)c1ccc(-c2cn(-c3ccc(CCN4CCc5cc(OC)c(OC)cc5C4)cc3)nn2)cc1NC(=O)c1ccc(OC)cn1
The Emax at 2 h, 10 µM of the first is lower: 63% for the first, 68% for the second.

Tested on: not listed separately
Test: Kinetic solubility of compound in PBS at pH 7.4 measured after 2 hrs by turbidimetric measurement
Conditions: read-out: Kinetic_solubility

In order of rising solubility kinetic at 2 h:
1. CCC(=O)c1ccc(-c2cn(-c3ccc(CCN4CCc5cc(OC)c(OC)cc5C4)cc3)nn2)cc1NC(=O)c1cccc(Cl)n1  1 µM (≈ 0.651 µg/mL)
2. CCC(=O)c1ccc(-c2cn(CCO)nn2)cc1NC(=O)c1cc(=O)c2ccccc2o1  3 µM (≈ 1.3 µg/mL)
3. CCC(=O)c1ccc(-c2cn(-c3ccc(CCN4CCc5cc(OC)c(OC)cc5C4)cc3)nn2)cc1NC(=O)c1ccc(OC)cn1  3 µM (≈ 1.94 µg/mL)
4. CCC(=O)c1ccc(-c2cn(-c3ccc(CCN4CCc5cc(OC)c(OC)cc5C4)cc3)nn2)cc1NC(=O)c1cccc(OC)n1  7 µM (≈ 4.53 µg/mL)
5. CCC(=O)c1ccc(-c2cn(-c3ccc(CCN4CCc5cc(OC)c(OC)cc5C4)cc3)nn2)cc1NC(=O)c1ccc2c(n1)CCCC2  7 µM (≈ 4.7 µg/mL)
6. Cc1ccc(-c2cn(CCN3CCOCC3)nn2)c(NC(=O)c2cc(=O)c3ccccc3o2)c1  10 µM (≈ 4.6 µg/mL)

Target: ATP-dependent translocase ABCB1 (Homo sapiens, UniProt P08183)
Test: Inhibition of ABCB1 in human KB-V1 cells assessed as accumulation of substrate calcein-AM stain measured after 10 mins by fluorometric microplate reader assay
Format: cell-based
Conditions: kb-v1
In short: (§1)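 KB-V1 cells (ABCB1-overexpressing KB variant) kept under 330 nM vinblastine. Calcein-AM accumulation read by fluorescence after intracellular cleavage to calcein. Compounds tested up to 100 µM. Inhibition is normalized to 10 µM tariquidar set to 100% (Imax). Mean ± SEM from ≥3 experiments in triplicate.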

Chain of ATP-dependent translocase ABCB1 (P08183 whole entry): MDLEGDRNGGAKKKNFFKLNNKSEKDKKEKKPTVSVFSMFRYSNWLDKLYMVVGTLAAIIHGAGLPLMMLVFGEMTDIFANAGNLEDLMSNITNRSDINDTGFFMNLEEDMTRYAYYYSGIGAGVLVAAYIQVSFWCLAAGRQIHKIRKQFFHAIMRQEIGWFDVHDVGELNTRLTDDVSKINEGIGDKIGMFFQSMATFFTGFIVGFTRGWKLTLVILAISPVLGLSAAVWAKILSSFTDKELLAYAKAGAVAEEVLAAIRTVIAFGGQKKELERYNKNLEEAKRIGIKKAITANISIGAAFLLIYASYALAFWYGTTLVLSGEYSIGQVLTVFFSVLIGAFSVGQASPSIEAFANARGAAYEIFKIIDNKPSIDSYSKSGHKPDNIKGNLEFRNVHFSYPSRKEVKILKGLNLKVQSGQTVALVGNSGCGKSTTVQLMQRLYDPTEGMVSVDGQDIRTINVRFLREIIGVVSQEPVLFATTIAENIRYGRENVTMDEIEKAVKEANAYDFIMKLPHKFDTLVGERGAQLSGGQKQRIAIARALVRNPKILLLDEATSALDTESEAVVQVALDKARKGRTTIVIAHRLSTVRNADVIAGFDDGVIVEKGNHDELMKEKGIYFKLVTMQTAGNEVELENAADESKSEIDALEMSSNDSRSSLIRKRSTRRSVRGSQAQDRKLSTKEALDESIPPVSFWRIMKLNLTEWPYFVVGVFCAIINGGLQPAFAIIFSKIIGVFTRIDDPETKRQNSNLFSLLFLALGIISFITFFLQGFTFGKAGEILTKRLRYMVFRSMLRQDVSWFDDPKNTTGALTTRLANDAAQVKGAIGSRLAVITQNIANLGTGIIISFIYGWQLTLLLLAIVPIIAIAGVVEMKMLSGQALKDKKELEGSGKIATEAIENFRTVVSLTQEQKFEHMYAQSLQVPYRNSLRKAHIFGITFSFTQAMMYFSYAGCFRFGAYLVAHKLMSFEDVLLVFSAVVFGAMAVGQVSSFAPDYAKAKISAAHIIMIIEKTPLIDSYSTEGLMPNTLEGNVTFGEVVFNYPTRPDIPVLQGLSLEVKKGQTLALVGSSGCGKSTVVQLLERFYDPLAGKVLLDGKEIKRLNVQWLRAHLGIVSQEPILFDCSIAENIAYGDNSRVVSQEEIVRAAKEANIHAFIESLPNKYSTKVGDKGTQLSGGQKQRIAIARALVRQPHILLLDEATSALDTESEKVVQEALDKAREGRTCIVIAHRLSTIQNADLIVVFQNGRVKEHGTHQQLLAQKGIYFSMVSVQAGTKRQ

In the case of `CCC(=O)c1ccc(-c2cn(-c3ccc(CCN4CCc5cc(OC)c(OC)cc5C4)cc3)nn2)cc1NC(=O)c1cccc(OC)n1`, the IC50 is reported as “Not Active”.
With `CCC(=O)c1ccc(-c2cn(-c3ccc(CCN4CCc5cc(OC)c(OC)cc5C4)cc3)nn2)cc1NC(=O)c1cccc(Cl)n1` the IC50 was “Not Active”.
For `CCC(=O)c1ccc(-c2cn(-c3ccc(CCN4CCc5cc(OC)c(OC)cc5C4)cc3)nn2)cc1NC(=O)c1ccc2c(n1)CCCC2`, the IC50 was “Not Active”.

Same assay, conditions: read-out: IC50

`Cc1ccc(-c2cn(CCN3CCOCC3)nn2)c(NC(=O)c2cc(=O)c3ccccc3o2)c1` and `CCC(=O)c1ccc(-c2cn(CCO)nn2)cc1NC(=O)c1cc(=O)c2ccccc2o1` cannot be ordered by IC50: over 1600 nM for the first, over 2290 nM for the second.

`CCC(=O)c1ccc(-c2cn(-c3ccc(CCN4CCc5cc(OC)c(OC)cc5C4)cc3)nn2)cc1NC(=O)c1ccc(OC)cn1` showed an IC50 of over 2780 nM.

Target: T1, ABCG2
Test: Substrate activity at ABCG2 in human MCF7/Topo cells assessed as increase in ATPase activity measured after 1 hr by colorimetric assay relative to sulfasalazine
Format: cell-based
Conditions: read-out: Imax
In short: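 Membranes prepared from MCF-7/Topo cells: homogenized in TMEP buffer pH 7 with protease inhibitors, 500 g spin, then 100,000 g for 1 h. Released inorganic phosphate read by molybdenum blue reaction. Basal activity set to 0% and 30 µM sulfasalazine to 100%. Concentration-response data; mean ± SEM of ≥3 experiments in triplicate.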

`Cc1ccc(-c2cn(CCN3CCOCC3)nn2)c(NC(=O)c2cc(=O)c3ccccc3o2)c1` gave an Emax at 1 h of 46%.

Target: T2, Broad substrate specificity ATP-binding cassette transporter ABCG2 (Homo sapiens, UniProt Q9UNQ0)
T2 sequence (Q9UNQ0 whole entry): T1 sequence (Q9UNQ0 whole entry)
Test: Inhibition of human ABCG2 in human MCF7/Topo cells assessed as accumulation of substrate Hoechst […] stain measured after 2 hrs by fluorometric microplate reader assay
Format: cell-based
Conditions: read-out: IC50

Compared with `Cc1ccc(-c2cn(CCN3CCOCC3)nn2)c(NC(=O)c2cc(=O)c3ccccc3o2)c1`, `CCC(=O)c1ccc(-c2cn(CCO)nn2)cc1NC(=O)c1cc(=O)c2ccccc2o1` is higher in IC50: 188 nM for the first, over 1100 nM for the second.

Compared with `CCC(=O)c1ccc(-c2cn(-c3ccc(CCN4CCc5cc(OC)c(OC)cc5C4)cc3)nn2)cc1NC(=O)c1cccc(OC)n1`, `CCC(=O)c1ccc(-c2cn(-c3ccc(CCN4CCc5cc(OC)c(OC)cc5C4)cc3)nn2)cc1NC(=O)c1cccc(Cl)n1` is 2.8-fold lower in IC50: 322 nM for the first, 116 nM for the second. The second is the more potent here.

First: CCC(=O)c1ccc(-c2cn(-c3ccc(CCN4CCc5cc(OC)c(OC)cc5C4)cc3)nn2)cc1NC(=O)c1ccc2c(n1)CCCC2
Second: CCC(=O)c1ccc(-c2cn(-c3ccc(CCN4CCc5cc(OC)c(OC)cc5C4)cc3)nn2)cc1NC(=O)c1ccc(OC)cn1
The IC50 of the first is 1.6-fold higher: 180 nM for the first, 116 nM for the second. The second is the more potent here.

Target: ABCB1 (Homo sapiens, UniProt P08183)
Test: Inhibition of ABCB1 in human KB-V1 cells assessed as accumulation of substrate calcein-AM stain at 10 uM measured after 10 mins by fluorometric microplate reader assay relative to Tariquidar
Format: cell-based
Conditions: probe calcein-AM, read-out: Imax
In short: as §1

Chain of ABCB1 (P08183 whole entry): as above

`Cc1ccc(-c2cn(CCN3CCOCC3)nn2)c(NC(=O)c2cc(=O)c3ccccc3o2)c1` and `CCC(=O)c1ccc(-c2cn(CCO)nn2)cc1NC(=O)c1cc(=O)c2ccccc2o1` cannot be ordered by Emax at 10 min, 10 µM: over 13% for the first, over 41% for the second.

With `CCC(=O)c1ccc(-c2cn(-c3ccc(CCN4CCc5cc(OC)c(OC)cc5C4)cc3)nn2)cc1NC(=O)c1ccc(OC)cn1` the Emax at 10 min, 10 µM was over 13%.

Tested on: not listed separately
Test: Thermodynamic solubility of compound in PBS at pH 7.4 […] by shake-flask method
Format: physicochemical
Conditions: buffer

In order of falling Therm_solubility:
1. Cc1ccc(-c2cn(CCN3CCOCC3)nn2)c(NC(=O)c2cc(=O)c3ccccc3o2)c1  1.144 µM
2. CCC(=O)c1ccc(-c2cn(CCO)nn2)cc1NC(=O)c1cc(=O)c2ccccc2o1  0.575 µM
3. CCC(=O)c1ccc(-c2cn(-c3ccc(CCN4CCc5cc(OC)c(OC)cc5C4)cc3)nn2)cc1NC(=O)c1ccc(OC)cn1  0.119 µM

Work on `CCC(=O)c1ccc(-c2cn(-c3ccc(CCN4CCc5cc(OC)c(OC)cc5C4)cc3)nn2)cc1NC(=O)c1cccc(OC)n1` yielded a Therm_solubility of under 0.1 µM.
For `CCC(=O)c1ccc(-c2cn(-c3ccc(CCN4CCc5cc(OC)c(OC)cc5C4)cc3)nn2)cc1NC(=O)c1cccc(Cl)n1`, the Therm_solubility was under 0.1 µM.
Compound `CCC(=O)c1ccc(-c2cn(-c3ccc(CCN4CCc5cc(OC)c(OC)cc5C4)cc3)nn2)cc1NC(=O)c1ccc2c(n1)CCCC2` has a Therm_solubility of under 0.1 µM.

Tested on: not listed separately
Test: Inhibition of human ABCC1 expressed in MDCK-MRP1 cells assessed as accumulation of substrate calcein-AM stain measured after 1 hr by fluorometric microplate reader assay
Format: cell-based, Canis lupus familiaris
Conditions: not given
In short: (§2)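 MDCK.2 cells transfected with human ABCC1 (MDCK.2-MRP1), trypsinized with 2X trypsin/EDTA for 30 min. Calcein-AM accumulation measured fluorometrically. Compounds tested up to 100 µM. Inhibition is normalized to 30 µM reversan set to 100% (Imax). Mean ± SEM from ≥3 experiments in triplicate.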

For `CCC(=O)c1ccc(-c2cn(-c3ccc(CCN4CCc5cc(OC)c(OC)cc5C4)cc3)nn2)cc1NC(=O)c1cccc(OC)n1`, the IC50 was “Not Active”.
For `CCC(=O)c1ccc(-c2cn(-c3ccc(CCN4CCc5cc(OC)c(OC)cc5C4)cc3)nn2)cc1NC(=O)c1cccc(Cl)n1`, the IC50 was “Not Active”.
With `CCC(=O)c1ccc(-c2cn(-c3ccc(CCN4CCc5cc(OC)c(OC)cc5C4)cc3)nn2)cc1NC(=O)c1ccc2c(n1)CCCC2` the IC50 was “Not Active”.
With `CCC(=O)c1ccc(-c2cn(-c3ccc(CCN4CCc5cc(OC)c(OC)cc5C4)cc3)nn2)cc1NC(=O)c1ccc(OC)cn1` the IC50 was “Not Active”.

Same assay, conditions: read-out: IC50

`Cc1ccc(-c2cn(CCN3CCOCC3)nn2)c(NC(=O)c2cc(=O)c3ccccc3o2)c1` and `CCC(=O)c1ccc(-c2cn(CCO)nn2)cc1NC(=O)c1cc(=O)c2ccccc2o1` cannot be ordered by IC50: over 1470 nM for the first, over 1960 nM for the second.

Tested on: MDCK-MRP1
Test: Inhibition of human ABCC1 expressed in MDCK-MRP1 cells assessed as accumulation of substrate calcein-AM stain at 30 uM measured after 1 hr by fluorometric microplate reader assay relative to Reversan
Format: cell-based
Conditions: Canis lupus familiaris
In short: as §2

`Cc1ccc(-c2cn(CCN3CCOCC3)nn2)c(NC(=O)c2cc(=O)c3ccccc3o2)c1` and `CCC(=O)c1ccc(-c2cn(CCO)nn2)cc1NC(=O)c1cc(=O)c2ccccc2o1` cannot be ordered by Imax: over 22% for the first, over 33% for the second.

Tested on: not listed separately
Test: Cytotoxicity against human MCF7/Topo cells assessed as inhibition of cell proliferation at 1 uM measured by crystal violet based microplate reader assay
Conditions: not given
In short: (§3)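 MCF-7/Topo cells grown in DMEM/High with 2% (v/v) 200 mM L-glutamine and 10% FCS at 37 °C, 5% CO2, kept under 550 nM topotecan. Long-term incubation with inhibitor. Value given as corrected T/C = (T−C0)/(C−C0)·100 from absorbance; cytocidal effect (T−C0)/C0·100 when T<C0. Mean ± SEM of two to three experiments, each in octuplicate.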

In the case of `CCC(=O)c1ccc(-c2cn(-c3ccc(CCN4CCc5cc(OC)c(OC)cc5C4)cc3)nn2)cc1NC(=O)c1cccc(OC)n1`, the Activity is reported as “Non-Toxic”.

Tested on: not listed separately
Test: Cytotoxicity against human MCF7/Topo cells assessed as inhibition of cell proliferation at 10 uM measured by crystal violet based microplate reader assay
Conditions: not given
In short: as §3

In the case of `Cc1ccc(-c2cn(CCN3CCOCC3)nn2)c(NC(=O)c2cc(=O)c3ccccc3o2)c1`, the Activity is reported as “Non-Toxic”.
